Experimental data: ChEMBL document CHEMBL1208671, “Small structural changes of pentacyclic lupane type triterpenoid derivatives lead to significant differences in their anticancer properties” (Eur J Med Chem, 2010)
Calls of active or inactive are those of the source. No cut-off for these calls is given here.

Legend:
HT-29 [1] = assay: Induction of apoptosis in human HT-29 cells at IC90 concentration after 48 hrs using annexin V and propidium iodide staining by FACS analysis relative to control; format: functional
HT-29 [2] = assay: Induction of apoptosis in human HT-29 cells assessed as DNA fragmentation at IC90 concentration after 24 hrs using ethidium bromide staining by DNA gel electrophoresis; format: functional, cell-based
In short: (§1)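 RPMI 1640 cultures (10 % heat-inactivated FBS, 37°C, 5 % CO2) were exposed to the IC90 concentration for 24 h. For trypan blue exclusion, cells excluding the dye were scored as viable or early apoptotic and blue cells as necrotic. DNA was run on agarose gels, where internucleosomal laddering (180 bp multiples) indicates apoptosis and a smear indicates necrosis.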

[3] = Cytotoxicity against human A253 cells after 96 hrs by SRB colorimetric assay; format: functional, cell-based; details: A253, 96 h
In short: (§2)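 Cells kept as monolayers in RPMI 1640 with 10 % heat-inactivated FBS and 1 % penicillin/streptomycin, 37°C, 5 % CO2, seeded at optimal density. Exponentially growing cells exposed to compound for 96 h, fixed with 10 % TCA, stained with sulforhodamine B for 30 min, washed with 1 % acetic acid, bound dye dissolved in 10 mM Tris base, OD read at 570 nm. IC50 estimated from semi-log dose-response curves versus untreated controls.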

[4] = Cytotoxicity against human 518A2 cells after 96 hrs by SRB colorimetric assay; format: functional, cell-based; details: 518A2, 96 h; in short: as §2
A549 = assay: Cytotoxicity against human A549 cells after 96 hrs by SRB colorimetric assay; format: functional, cell-based; details: A549, 96 h; in short: as §2
A2780 = assay: Cytotoxicity against human A2780 cells after 96 hrs by SRB colorimetric assay; format: functional, cell-based; details: A2780, 96 h; in short: as §2
MCF7 = assay: Cytotoxicity against human MCF7 cells after 96 hrs by SRB colorimetric assay; format: functional, cell-based; details: MCF7, 96 h; in short: as §2
SW-1736 = assay: Cytotoxicity against human SW1736 cells after 96 hrs by SRB colorimetric assay; format: functional, cell-based; details: SW-1736, 96 h; in short: as §2
HT-29 [5] = assay: Cytotoxicity against human HT-29 cells after 96 hrs by SRB colorimetric assay; format: functional, cell-based; details: HT-29, 96 h; in short: as §2
A-431 = assay: Cytotoxicity against human A431 cells after 96 hrs by SRB colorimetric assay; format: functional, cell-based; details: A-431, 96 h; in short: as §2
HT-29 [6] = assay: Induction of apoptosis in human HT-29 cells assessed as upregulation of caspase 2 activity at IC90 concentration after 24 hrs; format: functional, cell-based
In short: (§3)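 HT-29 monolayers were kept in RPMI 1640 with 10 % heat-inactivated FBS and 1 % penicillin/streptomycin at 37°C in 5 % CO2. Cells were exposed to the test agent, and caspase-2, -3, -8 and -9 activities were measured after 2, 6 and 24 h.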

HT-29 [7] = assay: Induction of apoptosis in human HT-29 cells assessed as upregulation of caspase 8 activity at IC90 concentration after 24 hrs; format: functional, cell-based; in short: as §3
HT-29 [8] = assay: Induction of apoptosis in human HT-29 cells assessed as upregulation of caspase 8 activity at IC90 concentration after 2 hrs; format: functional, cell-based; in short: as §3
HT-29 [9] = assay: Cell cycle arrest in human HT-29 cells assessed as accumulation at subG1 phase at IC90 concentration after 24 hrs using propidium iodide staining by flow cytometry; format: functional
In short: (§4)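 Exponentially growing cells were exposed to the IC90 concentration for 24 and 48 h. Cell-cycle phase distribution, including the sub-G1 apoptotic peak, was compared with untreated controls at each time.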

HT-29 [10] = assay: Induction of apoptosis in human HT-29 cells assessed as upregulation of caspase 2 activity at IC90 concentration after 6 hrs; format: functional, cell-based; in short: as §3
HT-29 [11] = assay: Induction of apoptosis in human HT-29 cells assessed as programmed cell death at IC90 concentration after 24 hrs by trypan blue exclusion test; format: functional, cell-based; in short: as §1
HT-29 [12] = assay: Cell cycle arrest in human HT-29 cells assessed as accumulation at subG1 phase at IC90 concentration after 48 hrs using propidium iodide staining by flow cytometry; format: functional; in short: as §4
HT-29 [13] = assay: Cell cycle arrest in human HT-29 cells assessed as accumulation at G1 phase at IC90 concentration after 24 hrs using propidium iodide staining by flow cytometry; format: functional; in short: as §4
HT-29 [14] = assay: Cell cycle arrest in human HT-29 cells assessed as accumulation at G1 phase at IC90 concentration after 48 hrs using propidium iodide staining by flow cytometry; format: functional; in short: as §4
HT-29 [15] = assay: Induction of apoptosis in human HT-29 cells assessed as upregulation of caspase 2 activity at IC90 concentration after 2 hrs; format: functional, cell-based; in short: as §3
HT-29 [16] = assay: Induction of apoptosis in human HT-29 cells assessed as upregulation of caspase 3 activity at IC90 concentration after 2 hrs; format: functional, cell-based; in short: as §3
HT-29 [17] = assay: Induction of apoptosis in human HT-29 cells assessed as upregulation of caspase 9 activity at IC90 concentration after 24 hrs; format: functional, cell-based; in short: as §3
HT-29 [18] = assay: Induction of apoptosis in human HT-29 cells assessed as upregulation of caspase 3 activity at IC90 concentration after 24 hrs; format: functional, cell-based; in short: as §3
HT-29 [19] = assay: Cell cycle arrest in human HT-29 cells assessed as accumulation at S phase at IC90 concentration after 48 hrs using propidium iodide staining by flow cytometry; format: functional; in short: as §4
HT-29 [20] = assay: Cell cycle arrest in human HT-29 cells assessed as accumulation at S phase at IC90 concentration after 24 hrs using propidium iodide staining by flow cytometry; format: functional; in short: as §4
HT-29 [21] = assay: Cell cycle arrest in human HT-29 cells assessed as accumulation at G2/M phase at IC90 concentration after 48 hrs using propidium iodide staining by flow cytometry; format: functional; in short: as §4
HT-29 [22] = assay: Induction of apoptosis in human HT-29 cells assessed as upregulation of caspase 9 activity at IC90 concentration after 2 hrs; format: functional, cell-based; in short: as §3
HT-29 [23] = assay: Cell cycle arrest in human HT-29 cells assessed as accumulation at G2/M phase at IC90 concentration after 24 hrs using propidium iodide staining by flow cytometry; format: functional; in short: as §4
HT-29 [24] = assay: Induction of apoptosis in human HT-29 cells assessed as upregulation of caspase 9 activity at IC90 concentration after 6 hrs; format: functional, cell-based; in short: as §3
HT-29 [25] = assay: Induction of apoptosis in human HT-29 cells assessed as upregulation of caspase 3 activity at IC90 concentration after 6 hrs; format: functional, cell-based; in short: as §3
HT-29 [26] = assay: Induction of apoptosis in human HT-29 cells assessed as upregulation of caspase 8 activity at IC90 concentration after 6 hrs; format: functional, cell-based; in short: as §3

SMILES | Activity (HT-29 [1]) | Activity (HT-29 [2]) | IC50 [3] | IC50 [4] | IC50 (A549) | IC50 (A2780) | IC50 (MCF7) | IC50 (SW-1736) | IC50 (HT-29 [5]) | IC50 (A-431) | also measured
C=C(C)[C@@H]1CC[C@]2(C(=O)O)CC[C@]3(C)[C@H](CC[C@@H]4[C@@]5(C)CC[C@H](O)C(C)(C)[C@@H]5CC[C@]43C)[C@@H]12 | Active | Active |  |  |  |  |  |  |  |  | 
C=C(C)[C@@H]1CC[C@]2(C(=O)O)CC[C@]3(C)[C@H](CC[C@@H]4[C@@]5(C)CC[C@H](OC(C)=O)C(C)(C)[C@@H]5CC[C@]43C)[C@@H]12 |  |  | 11.8 µM | 4.65 µM | 6.73 µM | 19 µM | 11.1 µM | 7.3 µM | 16.1 µM | 10.7 µM | 
C=C(C)[C@@H]1CC[C@]2(C(=O)OCC(N)(CO)CO)CC[C@]3(C)[C@H](CC[C@@H]4[C@@]5(C)CC[C@H](OC(C)=O)C(C)(C)[C@@H]5CC[C@]43C)[C@@H]12 | 20% | Active | 2.02 µM | 2.87 µM | 3.44 µM | 3.62 µM | 2.76 µM | 3.73 µM | 2.45 µM | 2.54 µM | Activity (HT-29 [6]): inactive; Activity (HT-29 [7]): inactive; Activity (HT-29 [8]): inactive; Activity (HT-29 [9]): 25.11%; Activity (HT-29 [10]): Active; Activity (HT-29 [11]): Active; Activity (HT-29 [12]): 60.66%; Activity (HT-29 [13]): 38.41%; Activity (HT-29 [14]): 18.07%; Activity (HT-29 [15]): inactive; Activity (HT-29 [16]): inactive; Activity (HT-29 [17]): inactive; Activity (HT-29 [18]): inactive; Activity (HT-29 [19]): 13.85%; Activity (HT-29 [20]): 19.83%; Activity (HT-29 [21]): 7.6%; Activity (HT-29 [22]): inactive; Activity (HT-29 [23]): 16.39%
C=C(C)[C@@H]1CC[C@]2(C(=O)NC(CO)(CO)CO)CC[C@]3(C)[C@H](CC[C@@H]4[C@@]5(C)CC[C@H](O)C(C)(C)[C@@H]5CC[C@]43C)[C@@H]12 |  |  | > 100 µM | > 100 µM | > 100 µM | > 100 µM | > 100 µM | > 100 µM | > 100 µM | > 100 µM | 
C=C(C)[C@@H]1CC[C@]2(C(=O)OCC(CO)CO)CC[C@]3(C)[C@H](CC[C@@H]4[C@@]5(C)CC[C@H](O)C(C)(C)[C@@H]5CC[C@]43C)[C@@H]12 |  |  | > 100 µM | > 100 µM | > 100 µM | > 100 µM | > 100 µM | > 100 µM | > 100 µM | > 100 µM | 
C=C(C)[C@@H]1CC[C@]2(C(=O)NC(CO)(CO)CO)CC[C@]3(C)[C@H](CC[C@@H]4[C@@]5(C)CC[C@H](OC(C)=O)C(C)(C)[C@@H]5CC[C@]43C)[C@@H]12 |  |  | 29.5 µM | 29.6 µM | 30.5 µM | 10.1 µM | 29.4 µM | 10.2 µM | 10 µM | 10.3 µM | 
C=C(C)[C@@H]1CC[C@]2(C(=O)O)CC[C@]3(C)[C@H](CC[C@@H]4[C@@]5(C)CCC(=O)C(C)(C)[C@@H]5CC[C@]43C)[C@@H]12 [BETUNOLIC ACID] |  |  | 10.1 µM | 10.4 µM | 10.1 µM | 2.98 µM | 10.4 µM | 3.05 µM | 10 µM | 3.26 µM | 
C=C(C)[C@@H]1CC[C@]2(C(=O)OCC(N)(CO)CO)CC[C@]3(C)[C@H](CC[C@@H]4[C@@]5(C)CCC(=O)C(C)(C)[C@@H]5CC[C@]43C)[C@@H]12 | 20% | Active | 10.5 µM | 10.8 µM | 10.8 µM | 10 µM | 10.6 µM | 10.1 µM | 9.44 µM | 10.1 µM | Activity (HT-29 [6]): inactive; Activity (HT-29 [7]): inactive; Activity (HT-29 [24]): inactive; Activity (HT-29 [25]): inactive; Activity (HT-29 [10]): inactive; Activity (HT-29 [11]): Active; Activity (HT-29 [12]): inactive; Activity (HT-29 [26]): inactive; Activity (HT-29 [14]): inactive; Activity (HT-29 [15]): Active; Activity (HT-29 [17]): inactive; Activity (HT-29 [19]): inactive; Activity (HT-29 [21]): inactive
C=C(C)[C@@H]1CC[C@]2(C(=O)OCC(N)(CO)CO)CC[C@]3(C)[C@H](CC[C@@H]4[C@@]5(C)CC[C@H](O)C(C)(C)[C@@H]5CC[C@]43C)[C@@H]12 |  |  | > 100 µM | > 100 µM | > 100 µM | 3.46 µM | > 100 µM | > 100 µM | 8.9 µM | 3.61 µM | 
